Test [1] relates to Bacillus pumilus. As to the kind of experiment: Antibacterial activity against Bacillus pumilus by broth dilution technique.
For test [2], the system named is Klebsiella pneumoniae. Kind of test: Antibacterial activity against Klebsiella pneumoniae at 100 ug/ml by disk diffusion method. The class given is functional. To be noted: for zone of inhibition at 100 µg/mL: read-out: IZ. A digest of the protocol:
(§1)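 Agar disc diffusion on nutrient agar plates. Inoculum of […] (0.5 McFarland) spread evenly over the agar surface. Whatman filter paper discs, 6.25 mm diameter, dry-heat sterilized at 140 °C for 1 h, soaked in test solution and placed on the agar. Plates inverted and incubated 24 h at 37 °C. Solvent and growth controls and a ciprofloxacin reference run alongside. Inhibition zones measured.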
(In agar diffusion tests the substance spreads into inoculated agar from a disc or well.)

Test [3] has as its system Bacillus pumilus. Kind of test: Antibacterial activity against Bacillus pumilus at 100 ug/ml by disk diffusion method. The note with it: read-out: IZ. The class given is functional. A digest of the protocol: as §1
The subject of the next test is Staphylococcus aureus. Kind of test: Antibacterial activity against Staphylococcus aureus at 100 ug/ml by disk diffusion method. The class given is functional. The note with it: read-out: IZ. A digest of the protocol:
as §1

Another test relates to Pseudomonas aeruginosa. Kind of test: Antibacterial activity against Pseudomonas aeruginosa at 100 ug/ml by disk diffusion method. The class given is functional. The note with it: for zone of inhibition at 100 µg/mL: read-out: IZ. An outline of the steps: as §1
In test [4] the test system is Klebsiella pneumoniae. Kind of test: Antibacterial activity against Klebsiella pneumoniae by broth dilution technique. A general note: Broth dilution looks for growth in wells or tubes with falling amounts of substance.
In test [5] the test system is Bacillus subtilis. As to the kind of experiment: Antibacterial activity against Bacillus subtilis by broth dilution technique.
Test [6] concerns Bacillus subtilis. Kind of test: Antibacterial activity against Bacillus subtilis at 100 ug/ml by disk diffusion method. The class given is functional. The note with it: read-out: IZ. A digest of the protocol: as §1
Another test relates to Escherichia coli. Kind of test: Antibacterial activity against Escherichia coli at 100 ug/ml by disk diffusion method. The note with it: for zone of inhibition at 100 µg/mL: read-out: IZ. The class given is functional. A digest of the protocol: as §1

Broadly, the MIC is the lowest concentration found to suppress growth.

Structures are written as SMILES. ≈ marks a conversion by molar mass, not a printed value. Calls of active or inactive are those of the source. The calls are words filed in the database; no cut-off is given here.

For the molecule `O=C(O)c1cn(C2CC2)c2cc(N3CCNCC3)c(F)cc2c1=O` [CIPROFLOXACIN], the MIC worked out at 0.25 µg/mL (≈ 0.754 µM) with Bacillus pumilus [1], 12.5 µg/mL (≈ 37.7 µM) against Klebsiella pneumoniae [4] and 0.06 µg/mL (≈ 0.181 µM) against Bacillus subtilis [5]. For the same molecule, the zone of inhibition at 100 µg/mL turned out to be 19 mm with Klebsiella pneumoniae [2]; 36 mm in the test on Bacillus pumilus [3]; 22 mm in the test on Staphylococcus aureus; 32 mm in the test on Pseudomonas aeruginosa; 38 mm with Bacillus subtilis [6]; 27 mm in the test with Escherichia coli.

As to `Nc1nc(N)nc(N/N=C/c2ccc(C=O)cc2)n1`, in the test with Klebsiella pneumoniae [2], the “inhibition zone (IZ)” value was “inactive”. Also, the zone of inhibition at 100 µg/mL in the test with Bacillus pumilus [3] is 15 mm; with Staphylococcus aureus it was 9 mm; in the test with Pseudomonas aeruginosa it was 11 mm; in the test with Bacillus subtilis [6], 16 mm; in the test with Escherichia coli, 15 mm.

Consider `CNc1nc(N)nc(N/N=C/c2ccc(C=O)cc2)n1`, for which the zone of inhibition at 100 µg/mL turned out to be 15 mm with Klebsiella pneumoniae [2]; 13 mm in the test with Bacillus pumilus [3]; 9 mm in the test with Staphylococcus aureus; 13 mm in the test with Pseudomonas aeruginosa; 18 mm in the test on Bacillus subtilis [6]; 15 mm in the test with Escherichia coli.

`CN(C)c1nc(N/N=C/c2ccc(C=O)cc2)nc(N(C)C)n1`: the “inhibition zone (IZ)” value in the test on Klebsiella pneumoniae [2], in the test on Pseudomonas aeruginosa and in the test with Escherichia coli was “inactive” in each case. Moreover, the zone of inhibition at 100 µg/mL with Bacillus pumilus [3] was 10 mm; with Staphylococcus aureus, 9 mm; in the test with Bacillus subtilis [6] it was 10 mm.

As to `CNc1nc(NC)nc(N/N=C/c2ccc(C=O)cc2)n1`, the zone of inhibition at 100 µg/mL in the test on Klebsiella pneumoniae [2] came to 14 mm; in the test with Bacillus pumilus [3] it was 10 mm; in the test on Staphylococcus aureus, 11 mm; in the test with Pseudomonas aeruginosa, 11 mm; in the test with Bacillus subtilis [6], 12 mm; with Escherichia coli, 14 mm.

For `CNc1nc(N/N=C/c2ccc(C=O)cc2)nc(N(C)C)n1`, the zone of inhibition at 100 µg/mL in the test on Klebsiella pneumoniae [2] was 12 mm; with Bacillus pumilus [3], 11 mm; with Staphylococcus aureus, 10 mm; in the test on Pseudomonas aeruginosa it was 10 mm; with Bacillus subtilis [6], 10 mm; in the test with Escherichia coli it was 12 mm.

The record behind these values is ChEMBL document CHEMBL1137747, “Fullerene derivatized s-triazine analogues as antimicrobial agents” (2009).
